Ki and inhibition data for 45 compounds are collected here from ChEMBL document CHEMBL4390678, “Structure-Activity Relationship of Purine and Pyrimidine Nucleotides as Ecto-5'-Nucleotidase (CD73) Inhibitors” (J Med Chem, 2019).

Assay [1] concerns the target T1, 5'-nucleotidase (Rattus norvegicus, UniProt P21588).
T1 sequence (P21588 whole entry): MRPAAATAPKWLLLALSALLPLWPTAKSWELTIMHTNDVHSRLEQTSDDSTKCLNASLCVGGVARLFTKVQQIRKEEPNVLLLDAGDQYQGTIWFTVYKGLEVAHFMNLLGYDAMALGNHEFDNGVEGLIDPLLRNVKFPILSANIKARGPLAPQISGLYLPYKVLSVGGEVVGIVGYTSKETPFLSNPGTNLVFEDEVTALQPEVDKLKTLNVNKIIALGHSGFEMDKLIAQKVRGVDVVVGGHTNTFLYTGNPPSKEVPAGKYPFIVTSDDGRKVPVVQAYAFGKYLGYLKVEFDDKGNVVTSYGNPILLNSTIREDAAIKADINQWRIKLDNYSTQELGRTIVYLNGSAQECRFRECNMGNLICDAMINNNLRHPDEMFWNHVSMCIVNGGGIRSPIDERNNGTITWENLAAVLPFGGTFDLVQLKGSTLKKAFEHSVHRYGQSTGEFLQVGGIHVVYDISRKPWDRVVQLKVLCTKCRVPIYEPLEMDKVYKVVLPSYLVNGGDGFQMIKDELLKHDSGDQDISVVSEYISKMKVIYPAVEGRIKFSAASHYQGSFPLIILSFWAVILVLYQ
Nature of the assay: Inhibition of recombinant rat C-terminal His-tagged soluble form of CD73 expressed in baculovirus infected Sf9 insect cells using [2,8-3H]AMP as substrate measured after 25 mins by scintillation counting method. The method in brief:
(§1)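 Enzyme is soluble rat CD73 from Sf9 cells, 1.63 ng per vial, in 25 mM Tris, 140 mM NaCl, 25 mM NaH2PO4, pH 7.4. […] Stopped by LaCl3 precipitation and GF/B filtration, then counted. Each compound first screened at 1 µM.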

In assay [2] the target is T2, 5'-nucleotidase (Rattus norvegicus) (UniProt P21588).
T2 sequence (whole entry): T1 sequence (P21588 whole entry)
Nature of the assay: Inhibition of recombinant rat C-terminal His-tagged soluble form of CD73 expressed in baculovirus infected Sf9 insect cells at 1 uM using [2,8-3H]AMP as substrate measured after 25 mins by scintillation counting method relative to control. The method in brief: as §1

For assay [3], the target named is T3, 5'-nucleotidase (Homo sapiens, UniProt P21589). As to the kind of experiment: Inhibition of recombinant human C-terminal His-tagged soluble form of CD73 expressed in baculovirus infected Sf9 insect cells using [2,8-3H]AMP as substrate measured after 25 mins by scintillation counting method. The essentials:
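Soluble human CD73 lacking the GPI signal, with a C-terminal 6xHis tag, secreted from baculovirus-infected Sf9 cells and purified on Ni-NTA; 0.365 ng per vial. […] Product separated by lanthanum chloride precipitation and filtration, then scintillation counted.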

In assay [4] the target is T3, 5'-nucleotidase. As to the kind of experiment: Inhibition of CD73 in human MDA-MB-231 cell membranes using [2,8-3H]AMP as substrate measured after 25 mins by scintillation counting method. The method in brief: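 MDA-MB-231 membranes (7.4 ng protein per vial) in 25 mM Tris, 140 mM NaCl, 25 mM NaH2PO4, pH 7.4. […] Stopped with cold LaCl3/acetate buffer pH 4.0 and filtered on GF/B. Background-subtracted and normalized to the uninhibited control.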

Some results are limits rather than exact numbers.

T3 sequence (P21589 whole entry): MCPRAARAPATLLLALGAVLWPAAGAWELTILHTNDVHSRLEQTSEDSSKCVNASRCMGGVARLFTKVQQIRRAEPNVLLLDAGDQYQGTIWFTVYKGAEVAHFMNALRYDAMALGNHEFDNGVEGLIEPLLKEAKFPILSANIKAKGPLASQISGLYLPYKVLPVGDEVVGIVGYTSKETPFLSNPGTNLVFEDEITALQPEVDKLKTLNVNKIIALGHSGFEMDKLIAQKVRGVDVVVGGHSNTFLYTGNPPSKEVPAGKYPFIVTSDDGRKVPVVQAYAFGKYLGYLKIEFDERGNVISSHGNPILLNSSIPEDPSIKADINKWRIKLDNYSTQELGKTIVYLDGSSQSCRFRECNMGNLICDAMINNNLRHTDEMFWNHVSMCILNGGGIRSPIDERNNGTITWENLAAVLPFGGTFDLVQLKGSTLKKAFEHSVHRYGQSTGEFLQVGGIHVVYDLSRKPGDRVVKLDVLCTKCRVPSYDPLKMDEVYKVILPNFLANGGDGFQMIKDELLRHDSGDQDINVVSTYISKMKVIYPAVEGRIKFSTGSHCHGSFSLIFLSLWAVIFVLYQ

Take `O=c1ccn([C@@H]2O[C@H](COP(=O)(O)CP(=O)(O)O)[C@@H](O)[C@H]2O)c(=O)n1Cc1ccccc1`: the Ki (usually the equilibrium dissociation constant of an inhibitor or competing ligand from its target) in assay [1] is more than 1000 nM. Further, the inhibition (usually the drop in the measured response relative to a control, in per cent) in assay [2] was determined as 3%.
For `Nc1nccc2c1ncn2[C@@H]1O[C@H](COP(=O)(O)CP(=O)(O)O)[C@@H](O)[C@H]1O`, the Ki in assay [1] was more than 1000 nM. Moreover, the inhibition in assay [2] was found to be 36%.
For `Nc1ncnc2c1ncn2[C@@H]1O[C@H](COP(=O)(O)CP(=O)(O)O)[C@@H](O)[C@H]1N`, in that order: more than 1000 nM and 2%.
For `O=c1ccn([C@@H]2O[C@H](COP(=O)(O)CP(=O)(O)O)[C@@H](O)[C@@H]2O)c(=O)[nH]1`, in that order: more than 1000 nM and 8%.
With `CCn1c(=O)ccn([C@@H]2O[C@H](COP(=O)(O)CP(=O)(O)O)[C@@H](O)[C@H]2O)c1=O`, the Ki in assay [1] is more than 1000 nM. The inhibition in assay [2] was found to be 4%.
For `Cc1cn([C@@H]2O[C@H](COP(=O)(O)CP(=O)(O)O)[C@@H](O)[C@H]2O)c(=O)[nH]c1=O`, in that order: 338 nM and more than 50%.
For `O=c1ccn([C@@H]2O[C@H](COP(=O)(O)CCP(=O)(O)O)[C@@H](O)[C@H]2O)c(=O)[nH]1`, in that order: more than 1000 nM and 4%.
The matching figures for `C#Cc1cn([C@@H]2O[C@H](COP(=O)(O)CP(=O)(O)O)[C@@H](O)[C@H]2O)c(=O)[nH]c1=O`: 276 nM and more than 50%.
On to `[N-]=[N+]=N[C@@H]1[C@H](O)[C@@H](COP(=O)(O)CP(=O)(O)O)O[C@H]1n1ccc(=O)[nH]c1=O`, for which the Ki in assay [1] was more than 1000 nM. In addition, the inhibition in assay [2] was determined as 9%.
The matching figures for `O=c1[nH]c(=O)n([C@@H]2O[C@H](COP(=O)(O)CP(=O)(O)O)[C@@H](O)[C@H]2O)cc1Cl`: 86.7 nM and more than 50%.
The matching figures for `O=c1ccn([C@@H]2O[C@H](COP(=O)(O)CP(=O)(O)O)[C@@H](O)[C@H]2F)c(=O)[nH]1`: more than 1000 nM and 11%.
Consider `CO[C@@H]1[C@H](O)[C@@H](COP(=O)(O)CP(=O)(O)O)O[C@H]1n1cc(C)c(=O)[nH]c1=O`, for which the inhibitory constant (Ki) in assay [1] is more than 1000 nM. The inhibition in assay [2] stood at 3%.
Take `O=c1ccn([C@@]23C[C@H]2[C@H](COP(=O)(O)CP(=O)(O)O)[C@@H](O)[C@H]3O)c(=O)[nH]1`: in assay [1], the Ki is more than 1000 nM. Also, the inhibition in assay [2] is 12%.
The matching figures for `Nc1ccnc2c1ncn2[C@@H]1O[C@H](COP(=O)(O)CP(=O)(O)O)[C@@H](O)[C@H]1O`: more than 1000 nM and 36%.
As for `O=c1ccn([C@@H]2O[C@H](COP(=O)(O)CP(=O)(O)O)[C@@H](O)[C@H]2O)c(=S)[nH]1`, the Ki in assay [1] was more than 1000 nM. Besides, the inhibition in assay [2] was 7%.
As to `N[C@@H]1[C@H](O)[C@@H](COP(=O)(O)CP(=O)(O)O)O[C@H]1n1ccc(=O)[nH]c1=O`, the inhibitory constant (Ki) in assay [1] was more than 1000 nM. Also, the inhibition in assay [2] was determined as 2%.
For `Nc1nc(=O)n([C@@H]2O[C@H](COP(=O)(O)CP(=O)(O)O)[C@@H](O)[C@H]2O)cc1I`, in that order: 502 nM and more than 50%.
The matching figures for `O=c1cnn([C@@H]2O[C@H](COP(=O)(O)CP(=O)(O)O)[C@@H](O)[C@H]2O)c(=O)[nH]1`: more than 1000 nM and 21%.
The matching figures for `O=c1[nH]c(=O)n([C@@H]2O[C@H](COP(=O)(O)CP(=O)(O)O)[C@@H](O)[C@H]2O)cc1I`: 162 nM and more than 50%.
Regarding `O=c1[nH]/c(=N/OCc2ccccc2)ccn1[C@H]1C[C@H](O)[C@@H](COP(=O)(O)CP(=O)(O)O)O1`, in assay [1], the Ki came to 780 nM. Also, the inhibition in assay [2] is more than 50%.
For `CCCn1c(=O)ccn([C@@H]2O[C@H](COP(=O)(O)CP(=O)(O)O)[C@@H](O)[C@H]2O)c1=O`, the Ki in assay [1] is more than 1000 nM. Also, in assay [2], the inhibition is 7%.
For `Nc1ncnc2c1ccn2[C@@H]1O[C@H](COP(=O)(O)CP(=O)(O)O)[C@@H](O)[C@H]1O`, in that order: 88.6 nM and more than 50%.
As for `O=c1ccn([C@H]2C[C@H](O)[C@@H](CO[P@@](=O)(O)CP(=O)(O)O)O2)c(=O)[nH]1`, in assay [1], the inhibition constant (Ki) is more than 1000 nM. The inhibition in assay [2] is 37%.
The matching figures for `CO/N=c1/ccn([C@@H]2O[C@H](COP(=O)(O)CP(=O)(O)O)[C@@H](O)[C@H]2O)c(=O)[nH]1`: 257 nM and more than 50%.
For `O=c1[nH]/c(=N\OCc2ccccc2)ccn1[C@@H]1O[C@H](COP(=O)(O)CP(=O)(O)O)[C@@H](O)[C@H]1O`, in that order: 112 nM and more than 50%.
The matching figures for `O=c1ccn([C@@H]2O[C@H](COP(=O)(O)CP(=O)(O)O)[C@@H](O)[C@H]2O)c(=O)[nH]1`: 1830 nM and more than 50%.
`O=c1ccn([C@@H]2O[C@H](COP(=O)(O)CP(=O)(O)O)[C@@H](O)[C@@H]2F)c(=O)[nH]1`: the Ki in assay [1] turned out to be 1750 nM. Further, the inhibition in assay [2] is more than 50%.
Take `Nc1ncnc2c1ncn2[C@@H]1O[C@H](COP(=O)(O)CP(=O)(O)O)C[C@H]1O`: the Ki in assay [1] amounted to 1970 nM. For the same compound, the inhibition in assay [2] is more than 50%.
As for `CCn1c(=O)n([C@@H]2O[C@H](COP(=O)(O)CP(=O)(O)O)[C@@H](O)[C@H]2O)cc/c1=N\OCc1ccccc1`, the Ki in assay [1] was determined as 262 nM. In addition, the inhibition in assay [2] is more than 50%.
The matching figures for `Cn1c(=O)ccn([C@@H]2O[C@H](COP(=O)(O)CP(=O)(O)O)[C@@H](O)[C@H]2O)c1=O`: 1860 nM and more than 50%.
The matching figures for `Cc1cn([C@@H]2O[C@H](COP(=O)(O)CCP(=O)(O)O)[C@@H](O)[C@H]2O)c(=O)[nH]c1=O`: more than 1000 nM and 9%.
For `Cc1cn([C@@H]2O[C@H](COP(=O)(O)CP(=O)(O)O)[C@@H](O)[C@H]2O)c(=O)nc1N`, in that order: 2030 nM and more than 50%.
For `C=C(Cl)c1cn([C@@H]2O[C@H](COP(=O)(O)CP(=O)(O)O)[C@@H](O)[C@H]2O)c(=O)[nH]c1=O`, the inhibition constant (Ki) in assay [1] was 424 nM. Besides, the inhibition in assay [2] is more than 50%.
For `Nc1ncnc2c1ncn2[C@@H]1O[C@H](CO)[C@@H](OP(=O)(O)CP(=O)(O)O)[C@H]1N`, the inhibitory constant (Ki) in assay [1] is more than 1000 nM. For the same compound, in assay [2], the inhibition is 8%.
The matching figures for `Cc1cn([C@H]2C[C@H](O)[C@@H](COP(=O)(O)CP(=O)(O)O)O2)c(=O)[nH]c1=O`: 639 nM and more than 50%.
For `CCOP(=O)(O)OP(=O)(O)OC[C@H]1O[C@@H](n2ccc(=O)[nH]c2=S)[C@H](O)[C@@H]1O`, in that order: more than 1000 nM and 10%.
For `O=c1[nH]c(=O)n([C@@H]2O[C@H](COP(=O)(O)CP(=O)(O)O)[C@@H](O)[C@H]2O)cc1Br`, in that order: 88.7 nM and more than 50%.
Consider `Nc1ccn([C@@H]2O[C@H](COP(=O)(O)CP(=O)(O)O)[C@@H](O)[C@H]2O)c(=O)n1`, for which the Ki in assay [1] was 898 nM. Also, in assay [2], the inhibition is more than 50%.
In the case of `O=c1cc(O)ccn1[C@@H]1O[C@H](COP(=O)(O)CP(=O)(O)O)[C@@H](O)[C@H]1O`, the Ki in assay [1] was more than 1000 nM. Also, the inhibition in assay [2] was determined as 19%.
For `Cc1cn([C@@H]2O[C@H](COP(=O)(O)CP(=O)(O)O)[C@@H](O)[C@H]2O)c(=O)[nH]/c1=N/OCc1ccccc1`, in that order: 321 nM and more than 50%.
`Nc1nc(=O)n([C@@H]2O[C@H](COP(=O)(O)CP(=O)(O)O)[C@@H](O)[C@H]2O)cc1F`: in assay [1], the Ki was 349 nM. The inhibition in assay [2] is more than 50%.
The matching figures for `C=C(Cl)c1cn([C@@H]2O[C@H](COP(=O)(O)CP(=O)(O)O)[C@@H](O)[C@H]2O)c(=O)n(C)c1=O`: 1050 nM and more than 50%.
`O=c1[nH]/c(=N/OCc2ccccc2)c(F)cn1[C@@H]1O[C@H](COP(=O)(O)CP(=O)(O)O)[C@@H](O)[C@H]1O`: the inhibition constant (Ki) in assay [1] came to 85.1 nM; in assay [3] it was 15.9 nM; in assay [4], 16.6 nM. In addition, in assay [2], the inhibition was more than 50%.
Consider `Nc1ncnc2c1ncn2[C@H]1C[C@H](O)[C@@H](COP(=O)(O)CP(=O)(O)O)O1`, for which the Ki in assay [1] was more than 1000 nM. Besides, the inhibition in assay [2] turned out to be 30%.
For `Nc1ccn([C@H]2C[C@H](O)[C@@H](COP(=O)(O)CP(=O)(O)O)O2)c(=O)n1`, in that order: more than 1000 nM and 18%.
